Measured values reported in ChEMBL document CHEMBL3588831, “Synthesis and in Vivo Evaluation of [123I]Melanin-Targeted Agents” (J Med Chem, 2015).

System: Mus musculus
Assay: Biodistribution in eyes of C57BL/6J mouse bearing mouse B16F0 cells at 0.37 to 1.85 MBq, iv after 1 hr by gamma counting method
Type: ADME, organism-based, Eye
Settings: in vivo; call rule not given here
Procedure, shortened: (§1)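 Female C57BL/6J mice (5−6 weeks), s.c. inoculated on left flank with 3 × 10^5 B16F0 cells in Ca2+/Mg2+-free PBS, used 11 days later (tumors 2−12 mm). Radiotracer given via tail vein in 100 μL (~0.37 MBq for 1−24 h, 1.85 MBq for 48 h). Organs dissected, weighed, γ-counted, decay corrected. Expressed as % ID/g against injected-dose dilutions. Mean ± SEM, n = 5.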

| Drug uptake [% ID/g] | SMILES |
| --- | --- |
| 13.7 | O=C(CN1Cc2ccccc2C1=O)NC1CCN(Cc2ccc([123I])cc2)CC1 |

System: Mus musculus
Assay: Biodistribution in tumor of C57BL/6J mouse bearing mouse B16F0 cells at 0.37 to 1.85 MBq, iv after 16 hrs by gamma counting method
Type: ADME, organism-based
Settings: in vivo
Procedure, shortened: as §1

| Drug uptake [% ID/g] | SMILES |
| --- | --- |
| 18.1 | O=C(CN1Cc2ccccc2C1=O)NC1CCN(Cc2ccc([123I])cc2)CC1 |

System: Liver
Assay: Biodistribution in liver of C57BL/6J mouse bearing mouse B16F0 cells at 0.37 to 1.85 MBq, iv after 24 hrs by gamma counting method
Type: ADME, organism-based
Settings: in vivo
Procedure, shortened: as §1

| Drug uptake [% ID/g] | SMILES |
| --- | --- |
| 7.8 | O=C(CN1Cc2ccccc2C1=O)NC1CCN(Cc2ccc([123I])cc2)CC1 |

System: Spleen
Assay: Biodistribution in spleen of C57BL/6J mouse bearing mouse B16F0 cells at 0.37 to 1.85 MBq, iv after 16 hrs by gamma counting method
Type: ADME, organism-based
Settings: in vivo
Procedure, shortened: as §1

| Drug uptake [% ID/g] | SMILES |
| --- | --- |
| 1.3 | O=C(CN1Cc2ccccc2C1=O)NC1CCN(Cc2ccc([123I])cc2)CC1 |

System: Mus musculus
Assay: Biodistribution in eyes of C57BL/6J mouse bearing mouse B16F0 cells at 0.37 to 1.85 MBq, iv after 24 hrs by gamma counting method
Type: ADME, organism-based, Eye
Settings: in vivo
Procedure, shortened: as §1

| Drug uptake [% ID/g] | SMILES |
| --- | --- |
| 41.4 | O=C(CN1Cc2ccccc2C1=O)NC1CCN(Cc2ccc([123I])cc2)CC1 |

System: Liver
Assay: Biodistribution in liver of C57BL/6J mouse bearing mouse B16F0 cells at 0.37 to 1.85 MBq, iv after 6 hrs by gamma counting method
Type: ADME, organism-based
Settings: in vivo
Procedure, shortened: as §1

| Drug uptake [% ID/g] | SMILES |
| --- | --- |
| 35.1 | O=C(CN1Cc2ccccc2C1=O)NC1CCN(Cc2ccc([123I])cc2)CC1 |

System: Kidney
Assay: Biodistribution in kidney of C57BL/6J mouse bearing mouse B16F0 cells at 0.37 to 1.85 MBq, iv after 6 hrs by gamma counting method
Type: ADME, organism-based
Settings: in vivo
Procedure, shortened: as §1

| Drug uptake [% ID/g] | SMILES |
| --- | --- |
| 5 | O=C(CN1Cc2ccccc2C1=O)NC1CCN(Cc2ccc([123I])cc2)CC1 |

System: Mus musculus
Assay: Biodistribution in large gastrointestinal tract of C57BL/6J mouse bearing mouse B16F0 cells at 0.37 to 1.85 MBq, iv after 3 hrs by gamma counting method
Type: ADME, organism-based, Large intestine
Settings: in vivo
Procedure, shortened: as §1

| Drug uptake [% ID/g] | SMILES |
| --- | --- |
| 10.9 | O=C(CN1Cc2ccccc2C1=O)NC1CCN(Cc2ccc([123I])cc2)CC1 |

System: Liver
Assay: Biodistribution in liver of C57BL/6J mouse bearing mouse B16F0 cells at 0.37 to 1.85 MBq, iv after 48 hrs by gamma counting method
Type: ADME, organism-based
Settings: in vivo
Procedure, shortened: as §1

| Drug uptake [% ID/g] | SMILES |
| --- | --- |
| 1.9 | O=C(CN1Cc2ccccc2C1=O)NC1CCN(Cc2ccc([123I])cc2)CC1 |

System: not listed separately
Assay: Ratio of AUC in tumor to thyroid gland of C57BL/6J mouse bearing mouse B16F0 cells at 0.37 to 1.85 MBq, iv by gamma counting method
Type: ADME, organism-based
Settings: in vivo
Procedure, shortened: (§2)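 Biodistribution in B16F0-bearing C57BL/6J mice given i.v. tail-vein tracer (~0.37 MBq for 1–24 h, 1.85 MBq for 48 h). Sacrifice at 1, 3, 6, 16, 24 and 48 h, then organs dissected, weighed and γ-counted as decay-corrected % ID/g. Tumor AUC divided by each organ AUC; mean of ratios ± SEM, n = 5.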

| Ratio | SMILES |
| --- | --- |
| 5.8 | O=C(CN1Cc2ccccc2C1=O)NC1CCN(Cc2ccc([123I])cc2)CC1 |

System: Mus musculus
Assay: Biodistribution in tumor of C57BL/6J mouse bearing mouse B16F0 cells at 0.37 to 1.85 MBq, iv after 3 hrs by gamma counting method
Type: ADME, organism-based
Settings: in vivo
Procedure, shortened: as §1

| Drug uptake [% ID/g] | SMILES |
| --- | --- |
| 11.6 | O=C(CN1Cc2ccccc2C1=O)NC1CCN(Cc2ccc([123I])cc2)CC1 |

System: Brain
Assay: Drug distribution in brain of C57BL/6J mouse bearing mouse B16F0 cells at 18 to 20 MBq, iv measured over 72 hrs by SPECT imaging study
Type: ADME, organism-based
Settings: in vivo
Procedure, shortened: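 Female C57BL/6J mice bearing s.c. B16F0 tumors (11 days growth) received 18−20 MBq in 100 μL via lateral tail vein (n = 3). Isoflurane anesthesia (5% induction, 2−2.5% maintenance) on a 37 °C heating pad. Planar γ-camera imaging at 10−60 min (5 min frames), 3 and 6 h, 24, 48 and 72 h. Radioactivity localization assessed visually.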

| Drug uptake | SMILES |
| --- | --- |
| Not Active | O=C(CN1Cc2ccccc2C1=O)NC1CCN(Cc2ccc([123I])cc2)CC1 |

System: Mus musculus
Assay: Biodistribution in small gastrointestinal tract of C57BL/6J mouse bearing mouse B16F0 cells at 0.37 to 1.85 MBq, iv after 1 hr by gamma counting method
Type: ADME, organism-based, Small intestine
Settings: in vivo
Procedure, shortened: as §1

| Drug uptake [% ID/g] | SMILES |
| --- | --- |
| 11.9 | O=C(CN1Cc2ccccc2C1=O)NC1CCN(Cc2ccc([123I])cc2)CC1 |

System: Mus musculus
Assay: Biodistribution in tumor of C57BL/6J mouse bearing mouse B16F0 cells at 0.37 to 1.85 MBq, iv after 48 hrs by gamma counting method
Type: ADME, organism-based
Settings: in vivo
Procedure, shortened: as §1

| Drug uptake [% ID/g] | SMILES |
| --- | --- |
| 13.2 | O=C(CN1Cc2ccccc2C1=O)NC1CCN(Cc2ccc([123I])cc2)CC1 |

System: Mus musculus
Assay: Biodistribution in small gastrointestinal tract of C57BL/6J mouse bearing mouse B16F0 cells at 0.37 to 1.85 MBq, iv after 3 hrs by gamma counting method
Type: ADME, organism-based, Small intestine
Settings: in vivo
Procedure, shortened: as §1

| Drug uptake [% ID/g] | SMILES |
| --- | --- |
| 12 | O=C(CN1Cc2ccccc2C1=O)NC1CCN(Cc2ccc([123I])cc2)CC1 |

System: Mus musculus
Assay: Biodistribution in eyes of C57BL/6J mouse bearing mouse B16F0 cells at 0.37 to 1.85 MBq, iv after 16 hrs by gamma counting method
Type: ADME, organism-based, Eye
Settings: in vivo
Procedure, shortened: as §1

| Drug uptake [% ID/g] | SMILES |
| --- | --- |
| 40.4 | O=C(CN1Cc2ccccc2C1=O)NC1CCN(Cc2ccc([123I])cc2)CC1 |

System: Mus musculus
Assay: Biodistribution in thyroid gland of C57BL/6J mouse bearing mouse B16F0 cells at 0.37 to 1.85 MBq, iv after 1 hr by gamma counting method
Type: ADME, organism-based
Settings: in vivo
Procedure, shortened: as §1

| Drug uptake [% ID/g] | SMILES |
| --- | --- |
| 3.4 | O=C(CN1Cc2ccccc2C1=O)NC1CCN(Cc2ccc([123I])cc2)CC1 |

System: Spleen
Assay: Biodistribution in spleen of C57BL/6J mouse bearing mouse B16F0 cells at 0.37 to 1.85 MBq, iv after 6 hrs by gamma counting method
Type: ADME, organism-based
Settings: in vivo
Procedure, shortened: as §1

| Drug uptake [% ID/g] | SMILES |
| --- | --- |
| 3.6 | O=C(CN1Cc2ccccc2C1=O)NC1CCN(Cc2ccc([123I])cc2)CC1 |

System: Spleen
Assay: Biodistribution in spleen of C57BL/6J mouse bearing mouse B16F0 cells at 0.37 to 1.85 MBq, iv after 48 hrs by gamma counting method
Type: ADME, organism-based
Settings: in vivo
Procedure, shortened: as §1

| Drug uptake [% ID/g] | SMILES |
| --- | --- |
| 0.1 | O=C(CN1Cc2ccccc2C1=O)NC1CCN(Cc2ccc([123I])cc2)CC1 |

System: Liver
Assay: Biodistribution in liver of C57BL/6J mouse bearing mouse B16F0 cells at 0.37 to 1.85 MBq, iv after 3 hrs by gamma counting method
Type: ADME, organism-based
Settings: in vivo
Procedure, shortened: as §1

| Drug uptake [% ID/g] | SMILES |
| --- | --- |
| 38.8 | O=C(CN1Cc2ccccc2C1=O)NC1CCN(Cc2ccc([123I])cc2)CC1 |

System: Mus musculus
Assay: Biodistribution in large gastrointestinal tract of C57BL/6J mouse bearing mouse B16F0 cells at 0.37 to 1.85 MBq, iv after 6 hrs by gamma counting method
Type: ADME, organism-based
Settings: in vivo
Procedure, shortened: as §1

| Drug uptake [% ID/g] | SMILES |
| --- | --- |
| 17.6 | O=C(CN1Cc2ccccc2C1=O)NC1CCN(Cc2ccc([123I])cc2)CC1 |

System: Mus musculus
Assay: Whole body clearance in C57BL/6J mouse bearing mouse B16F0 cells at 0.37 to 1.85 MBq, iv after 16 hrs by gamma counting method
Type: ADME, organism-based
Settings: in vivo

| CL [%] | SMILES |
| --- | --- |
| > 98 | O=C(CN1Cc2ccccc2C1=O)NC1CCN(Cc2ccc([123I])cc2)CC1 |

System: Mus musculus
Assay: Biodistribution in large gastrointestinal tract of C57BL/6J mouse bearing mouse B16F0 cells at 0.37 to 1.85 MBq, iv after 16 hrs by gamma counting method
Type: ADME, organism-based, Large intestine
Settings: in vivo
Procedure, shortened: as §1

| Drug uptake [% ID/g] | SMILES |
| --- | --- |
| 8.1 | O=C(CN1Cc2ccccc2C1=O)NC1CCN(Cc2ccc([123I])cc2)CC1 |

System: Mus musculus
Assay: Biodistribution in tumor of C57BL/6J mouse bearing mouse B16F0 cells at 0.37 to 1.85 MBq, iv after 6 hrs by gamma counting method
Type: ADME, organism-based
Settings: in vivo
Procedure, shortened: as §1

| Drug uptake [% ID/g] | SMILES |
| --- | --- |
| 18.1 | O=C(CN1Cc2ccccc2C1=O)NC1CCN(Cc2ccc([123I])cc2)CC1 |

System: not listed separately
Assay: Ratio of AUC in tumor to eyes of C57BL/6J mouse bearing mouse B16F0 cells at 0.37 to 1.85 MBq, iv by gamma counting method
Type: ADME, organism-based
Settings: in vivo
Procedure, shortened: as §2

| Ratio | SMILES |
| --- | --- |
| 0.44 | O=C(CN1Cc2ccccc2C1=O)NC1CCN(Cc2ccc([123I])cc2)CC1 |

System: Mus musculus
Assay: Biodistribution in large gastrointestinal tract of C57BL/6J mouse bearing mouse B16F0 cells at 0.37 to 1.85 MBq, iv after 1 hr by gamma counting method
Type: ADME, organism-based, Large intestine
Settings: in vivo
Procedure, shortened: as §1

| Drug uptake [% ID/g] | SMILES |
| --- | --- |
| 6.6 | O=C(CN1Cc2ccccc2C1=O)NC1CCN(Cc2ccc([123I])cc2)CC1 |

System: Spleen
Assay: Biodistribution in spleen of C57BL/6J mouse bearing mouse B16F0 cells at 0.37 to 1.85 MBq, iv after 3 hrs by gamma counting method
Type: ADME, organism-based
Settings: in vivo
Procedure, shortened: as §1

| Drug uptake [% ID/g] | SMILES |
| --- | --- |
| 7.6 | O=C(CN1Cc2ccccc2C1=O)NC1CCN(Cc2ccc([123I])cc2)CC1 |

System: Liver
Assay: Biodistribution in liver of C57BL/6J mouse bearing mouse B16F0 cells at 0.37 to 1.85 MBq, iv after 1 hr by gamma counting method
Type: ADME, organism-based
Settings: in vivo
Procedure, shortened: as §1

| Drug uptake [% ID/g] | SMILES |
| --- | --- |
| 41.8 | O=C(CN1Cc2ccccc2C1=O)NC1CCN(Cc2ccc([123I])cc2)CC1 |

System: not listed separately
Assay: Stability in urine of C57BL/6J mouse bearing mouse B16F0 cells assessed as drug degradation at 0.37 to 1.85 MBq, iv after 24 hrs by radio-HPLC and radio-TLC method
Type: ADME, organism-based
Settings: in vivo, in the assay text read “20 MBq” for “0.37 to 1.85 MBq”
Procedure, shortened: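 Tumor-bearing C57BL/6J mice were sampled 3 and 24 h after i.v. tracer. Tissue was sonicated in CH3CN/water (3:2) with cold iodo standard and KI, then centrifuged. Urine was diluted and spiked; plasma was spiked, with CH3CN precipitation for TLC. Intact fraction came from silica radio-TLC (spot matching standard Rf) and radio-HPLC with precolumn/C18 column switching.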

| Stability | SMILES |
| --- | --- |
| Unstable | O=C(CN1Cc2ccccc2C1=O)NC1CCN(Cc2ccc([123I])cc2)CC1 |
